Results taken from ChEMBL document CHEMBL1806486, “Discovery and evaluation of 3-phenyl-1H-5-pyrazolylamine-based derivatives as potent, selective and efficacious inhibitors of FMS-like tyrosine kinase-3 (FLT3)” (Bioorg Med Chem, 2011).

Assays:
[1] = target: T1, Vascular endothelial growth factor receptor 2 (Homo sapiens, UniProt P35968); test: Inhibition of recombinant GST-tagged VEGFR2 expressed in Sf9 insect cells at 1 uM after 120 mins by Kinase-Glo assay
MOLM-13 = test: Antiproliferation activity against human MOLM13 cells expressing FLT3 mutation assessed as cell viability after 72 hrs by MTS method; type: functional; details: MOLM-13, 72 h
[2] = target: T2, Receptor-type tyrosine-protein kinase FLT3 (Homo sapiens, UniProt P36888); test: Inhibition of GST-tagged FLT3 expressing wild type kinase domain expressed in Sf9 insect cells after 4 hrs by Kinase-Glo assay
T2 sequence (P36888 whole entry): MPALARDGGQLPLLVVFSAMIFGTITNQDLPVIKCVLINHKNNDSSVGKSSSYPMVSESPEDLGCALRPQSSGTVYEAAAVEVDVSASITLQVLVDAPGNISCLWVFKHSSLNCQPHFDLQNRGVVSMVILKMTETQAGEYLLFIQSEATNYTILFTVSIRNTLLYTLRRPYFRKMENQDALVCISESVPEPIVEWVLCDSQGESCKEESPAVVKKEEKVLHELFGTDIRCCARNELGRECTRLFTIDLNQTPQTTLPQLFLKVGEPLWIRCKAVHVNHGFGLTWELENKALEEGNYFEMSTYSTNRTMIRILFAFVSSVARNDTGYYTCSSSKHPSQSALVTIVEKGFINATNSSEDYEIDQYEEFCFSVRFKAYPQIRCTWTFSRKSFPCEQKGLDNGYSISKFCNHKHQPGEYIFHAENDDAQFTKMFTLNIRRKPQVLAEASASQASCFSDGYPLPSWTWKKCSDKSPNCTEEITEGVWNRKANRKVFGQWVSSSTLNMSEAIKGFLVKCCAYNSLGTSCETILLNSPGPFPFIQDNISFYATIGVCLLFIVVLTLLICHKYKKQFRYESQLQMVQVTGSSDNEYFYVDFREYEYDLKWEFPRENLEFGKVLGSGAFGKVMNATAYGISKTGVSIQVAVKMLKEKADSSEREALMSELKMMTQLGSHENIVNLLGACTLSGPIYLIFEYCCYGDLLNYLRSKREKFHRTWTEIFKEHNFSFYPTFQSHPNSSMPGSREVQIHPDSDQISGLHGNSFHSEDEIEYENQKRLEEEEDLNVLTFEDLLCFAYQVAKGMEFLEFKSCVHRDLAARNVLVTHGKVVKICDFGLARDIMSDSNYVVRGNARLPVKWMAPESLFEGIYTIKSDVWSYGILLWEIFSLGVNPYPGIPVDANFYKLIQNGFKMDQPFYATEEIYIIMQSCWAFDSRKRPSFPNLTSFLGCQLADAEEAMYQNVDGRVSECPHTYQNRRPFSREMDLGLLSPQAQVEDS

Aurora kinase A = target: T3, Aurora kinase A (Homo sapiens, UniProt O14965); test: Inhibition of recombinant GST-tagged Aurora A expressed in Sf9 insect cells after 90 mins by Kinase-Glo assay
T3 sequence (O14965 whole entry): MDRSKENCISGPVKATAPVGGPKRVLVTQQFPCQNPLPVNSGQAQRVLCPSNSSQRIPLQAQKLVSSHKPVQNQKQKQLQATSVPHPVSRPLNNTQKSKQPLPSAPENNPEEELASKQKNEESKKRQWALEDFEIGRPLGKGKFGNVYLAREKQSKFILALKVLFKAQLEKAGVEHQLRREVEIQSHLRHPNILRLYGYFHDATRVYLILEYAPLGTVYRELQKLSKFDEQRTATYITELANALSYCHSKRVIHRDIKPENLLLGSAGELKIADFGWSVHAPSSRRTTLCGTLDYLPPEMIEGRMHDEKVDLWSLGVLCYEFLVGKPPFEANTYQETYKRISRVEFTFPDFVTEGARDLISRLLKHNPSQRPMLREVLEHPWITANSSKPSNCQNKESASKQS
Procedure, shortened: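 GST-Aurora A kinase domain (S123–S401, 150 ng) from Sf9 cells. Buffer was 50 mM Tris-HCl pH 7.4 with 10 mM NaCl, 10 mM MgCl2, 0.01% BSA and 1 mM DTT. Kinase-Glo Plus was added for 20 min at 25 °C before the luminescence read.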

[3] = target: Vascular endothelial growth factor receptor 1 (Homo sapiens, UniProt P17948); test: Inhibition of recombinant GST-tagged VEGFR1 expressed in Sf9 insect cells after 120 mins by Kinase-Glo assay
Sequence of Vascular endothelial growth factor receptor 1 (P17948 whole entry, the tested form may be a part): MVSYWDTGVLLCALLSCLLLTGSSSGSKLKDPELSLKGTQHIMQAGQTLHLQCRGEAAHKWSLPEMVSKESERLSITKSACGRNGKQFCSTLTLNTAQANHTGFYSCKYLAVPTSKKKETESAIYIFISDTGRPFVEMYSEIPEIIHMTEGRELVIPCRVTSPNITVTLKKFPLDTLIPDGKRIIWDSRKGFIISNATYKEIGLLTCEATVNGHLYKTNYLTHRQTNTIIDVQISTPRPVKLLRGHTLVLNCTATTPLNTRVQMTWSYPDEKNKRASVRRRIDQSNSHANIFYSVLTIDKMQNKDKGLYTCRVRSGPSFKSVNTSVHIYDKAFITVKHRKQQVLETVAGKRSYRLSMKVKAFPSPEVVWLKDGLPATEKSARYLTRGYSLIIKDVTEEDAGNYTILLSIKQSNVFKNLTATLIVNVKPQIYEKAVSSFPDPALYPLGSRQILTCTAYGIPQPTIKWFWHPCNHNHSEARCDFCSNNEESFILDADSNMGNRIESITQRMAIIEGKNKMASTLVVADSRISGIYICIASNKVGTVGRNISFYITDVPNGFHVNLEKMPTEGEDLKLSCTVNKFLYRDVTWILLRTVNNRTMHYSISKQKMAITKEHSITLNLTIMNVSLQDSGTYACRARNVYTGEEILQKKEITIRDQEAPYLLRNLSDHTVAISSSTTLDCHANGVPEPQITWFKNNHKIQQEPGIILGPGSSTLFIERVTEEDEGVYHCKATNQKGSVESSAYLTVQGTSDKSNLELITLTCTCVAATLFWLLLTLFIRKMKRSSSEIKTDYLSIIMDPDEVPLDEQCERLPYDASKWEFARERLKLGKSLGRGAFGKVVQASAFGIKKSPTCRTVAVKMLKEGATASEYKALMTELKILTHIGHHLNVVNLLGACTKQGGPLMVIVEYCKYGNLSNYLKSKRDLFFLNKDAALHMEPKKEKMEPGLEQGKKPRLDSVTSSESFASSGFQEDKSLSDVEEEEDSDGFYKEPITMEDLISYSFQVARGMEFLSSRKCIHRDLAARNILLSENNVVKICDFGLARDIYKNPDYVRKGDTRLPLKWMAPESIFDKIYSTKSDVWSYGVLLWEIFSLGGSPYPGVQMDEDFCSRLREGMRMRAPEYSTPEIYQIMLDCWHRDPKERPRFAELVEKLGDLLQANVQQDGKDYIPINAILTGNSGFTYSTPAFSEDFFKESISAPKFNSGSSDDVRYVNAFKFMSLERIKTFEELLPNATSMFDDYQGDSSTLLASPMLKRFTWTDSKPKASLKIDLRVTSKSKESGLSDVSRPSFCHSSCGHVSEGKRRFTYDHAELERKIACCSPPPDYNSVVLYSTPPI
Procedure, shortened: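 GST-VEGFR1 (R781–I1338) or GST-VEGFR2 (V789–V1356) kinase domain, 50–100 ng, from Sf9 cells. Read-out was Kinase-Glo Plus luminescence.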

[4] = target: T1, Vascular endothelial growth factor receptor 2; test: Inhibition of recombinant GST-tagged VEGFR2 expressed in Sf9 insect cells after 120 mins by Kinase-Glo assay; type: cell-based
[5] = target: Aurora kinase A (Homo sapiens) (UniProt O14965); test: Inhibition of recombinant GST-tagged Aurora A expressed in Sf9 insect cells at 1 uM after 90 mins by Kinase-Glo assay
MV4-11 = test: Antiproliferation activity against FLT3/ITD harboring human MV4-11 cells after 72 hrs by MTS method; type: functional; details: MV4-11, 72 h
MOLT-4 = test: Antiproliferation activity against human MOLT4 after 72 hrs by MTS method; type: functional; details: MOLT-4, 72 h
K562 = test: Antiproliferation activity against human K562 cells expressing wild type BCR/ABL after 72 hrs by MTS method; type: functional; details: K562, 72 h
[6] = Antiproliferation activity against human RS4:11 cells expressing wild type FLT3 after 72 hrs by MTS method; type: functional; details: RS4-11, 72 h
[7] = Volume of distribution at steady state in Sprague-Dawley rat at 5 mg/kg, iv; type: ADME, organism-based; design: dose 5 mg/kg, route intravenous; details: in vivo, read-out: Vdss
[8] = Half life in Sprague-Dawley rat at 5 mg/kg, iv; type: ADME, organism-based; design: dose 5 mg/kg, route intravenous; details: in vivo
Mus musculus [9] = test: Toxicity in athymic nu/nu nude mouse assessed as lethality at 50 mg/kg, iv for continuous 5 days; type: organism-based; design: dose 50 mg/kg, route intravenous; details: in vivo, 120 h
[10] = AUC (0 to infinity) in Sprague-Dawley rat at 5 mg/kg, iv; type: ADME, organism-based; design: time infinity, dose 5 mg/kg, route intravenous; details: plasma
[11] = Clearance in Sprague-Dawley rat at 5 mg/kg, iv; type: ADME, organism-based; design: dose 5 mg/kg, route intravenous; details: in vivo
Mus musculus [12] = test: Toxicity in normal mouse assessed as reduction of body weight at 50 mg/kg, iv for continuous 5 days; details: in vivo, 120 h
[13] = target: Receptor-type tyrosine-protein kinase FLT3 (Homo sapiens) (UniProt P36888); test: Inhibition of GST-tagged FLT3 expressing wild type kinase domain expressed in Sf9 insect cells at 1 uM after 4 hrs by Kinase-Glo assay

T1 sequence (P35968 whole entry): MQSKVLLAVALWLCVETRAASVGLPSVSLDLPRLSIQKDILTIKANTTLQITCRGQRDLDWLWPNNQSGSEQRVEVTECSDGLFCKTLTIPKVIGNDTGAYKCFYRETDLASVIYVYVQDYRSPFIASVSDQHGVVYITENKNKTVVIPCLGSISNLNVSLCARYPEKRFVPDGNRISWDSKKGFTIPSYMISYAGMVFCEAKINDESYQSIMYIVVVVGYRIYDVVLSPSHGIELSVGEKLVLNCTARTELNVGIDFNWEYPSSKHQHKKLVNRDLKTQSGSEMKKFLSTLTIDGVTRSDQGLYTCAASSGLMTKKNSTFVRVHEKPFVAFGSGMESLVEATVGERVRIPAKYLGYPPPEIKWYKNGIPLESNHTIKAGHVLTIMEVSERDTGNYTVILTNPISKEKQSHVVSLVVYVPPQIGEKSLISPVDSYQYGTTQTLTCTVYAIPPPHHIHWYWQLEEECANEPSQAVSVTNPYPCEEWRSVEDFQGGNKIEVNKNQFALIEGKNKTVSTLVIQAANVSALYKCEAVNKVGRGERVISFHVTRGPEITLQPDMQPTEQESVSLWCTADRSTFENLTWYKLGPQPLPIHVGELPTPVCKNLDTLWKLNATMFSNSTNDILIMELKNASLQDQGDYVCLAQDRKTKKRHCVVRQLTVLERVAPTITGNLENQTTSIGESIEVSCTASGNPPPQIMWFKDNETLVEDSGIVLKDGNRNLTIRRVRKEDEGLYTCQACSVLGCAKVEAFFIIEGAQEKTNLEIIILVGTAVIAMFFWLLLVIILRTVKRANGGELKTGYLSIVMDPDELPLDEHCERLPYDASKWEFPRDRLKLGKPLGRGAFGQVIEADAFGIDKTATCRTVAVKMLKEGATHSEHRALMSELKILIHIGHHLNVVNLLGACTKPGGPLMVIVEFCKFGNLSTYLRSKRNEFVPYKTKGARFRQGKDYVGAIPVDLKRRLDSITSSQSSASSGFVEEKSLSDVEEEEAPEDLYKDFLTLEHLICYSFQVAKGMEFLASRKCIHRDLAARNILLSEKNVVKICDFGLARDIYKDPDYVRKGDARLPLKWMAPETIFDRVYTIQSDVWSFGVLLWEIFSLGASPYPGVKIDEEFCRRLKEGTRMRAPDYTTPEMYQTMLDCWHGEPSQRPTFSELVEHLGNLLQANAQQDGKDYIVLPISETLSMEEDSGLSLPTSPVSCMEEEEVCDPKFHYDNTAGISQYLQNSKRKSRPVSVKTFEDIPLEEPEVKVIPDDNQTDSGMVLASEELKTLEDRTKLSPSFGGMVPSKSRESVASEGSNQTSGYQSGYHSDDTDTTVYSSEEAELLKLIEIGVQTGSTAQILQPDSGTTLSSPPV

GI50 (MOLM-13) | IC50 [2] | IC50 (Aurora kinase A) | IC50 [3] | IC50 [4] | SMILES | other results
0.38 µM | 0.01 µM | 0.68 µM | > 1 µM |  | Cc1nc(NCCCN2CCOCC2)cc(Nc2cc(-c3cccc(NS(=O)(=O)c4ccccc4)c3)n[nH]2)n1 | inhibition [1]: 55%
0.05 µM | 0.09 µM | > 1 µM | 0.42 µM | 0.16 µM | COc1ccc(S(=O)(=O)Nc2cccc(-c3cc(NC(=O)c4ccc(N5CCN(C)CC5)cc4)[nH]n3)c2)cc1 | 
0.16 µM | 0.11 µM | > 1 µM | > 1 µM | > 1 µM | CCCCS(=O)(=O)Nc1cccc(-c2cc(Nc3cc(N4CCN(C)CC4)nc(C)n3)[nH]n2)c1 | 
0.033 µM | 0.36 µM | > 1 µM | > 1 µM | > 1 µM | CCS(=O)(=O)Nc1cccc(-c2cc(NC(=O)c3ccc(N4CCN(C)CC4)cc3)[nH]n2)c1 | 
 | > 1 µM |  |  |  | O=C(Nc1cc(-c2cccc(NS(=O)(=O)c3ccccc3)c2)n[nH]1)c1ccc(C(F)(F)F)cc1 | 
0.039 µM | 0.008 µM | 1.71 µM | 0.04 µM | 0.25 µM | CN1CCN(c2ccc(C(=O)Nc3cc(-c4cccc(NS(=O)(=O)c5cccc(Cl)c5)c4)n[nH]3)cc2)CC1 | 
0.024 µM | 0.05 µM | 0.17 µM | > 1 µM | 0.14 µM | Cc1nc(Nc2cc(-c3cccc(NS(=O)(=O)c4ccccc4)c3)n[nH]2)cc(N2CCN(CCO)CC2)n1 | 
0.15 µM | 0.02 µM |  |  |  | CN1CCN(c2ccc(C(=O)Nc3cc(-c4cccc(NC(=O)Nc5ccccc5)c4)n[nH]3)cc2)CC1 | 
0.26 µM | > 1 µM | > 1 µM | > 1 µM | > 1 µM | O=C(Nc1cc(-c2cccc(NS(=O)(=O)c3ccccc3)c2)n[nH]1)c1cccc(N2CCOCC2)c1 | 
0.1 µM | 0.029 µM | 0.39 µM | > 1 µM | 0.45 µM | O=C(Nc1cc(-c2cccc(NS(=O)(=O)c3ccccc3)c2)n[nH]1)c1ccc(N2CCOCC2)cc1 | 
0.072 µM | 0.07 µM |  | > 1 µM | > 1 µM | O=C(Nc1cc(-c2cccc(NS(=O)(=O)c3ccccc3)c2)n[nH]1)c1ccc(OCCN2CCOCC2)cc1 | inhibition [5]: 50%
0.056 µM | 0.1 µM | 1.64 µM | 2.61 µM | 2.72 µM | CCCS(=O)(=O)Nc1cccc(-c2cc(NC(=O)c3ccc(N4CCN(C)CC4)cc3)[nH]n2)c1 | 

Further lines, the molecule ahead of its results:

SMILES | GI50 (MOLM-13) | IC50 [2] | IC50 (Aurora kinase A) | IC50 [3] | IC50 [4] | other results
Cc1ccc(S(=O)(=O)Nc2cccc(-c3cc(NC(=O)c4ccc(N5CCN(C)CC5)cc4)[nH]n3)c2)cc1 | 0.024 µM | 0.015 µM |  | > 1 µM | > 1 µM | inhibition [5]: 50%
CNC(=O)c1cc(Oc2ccc(NC(=O)Nc3ccc(Cl)c(C(F)(F)F)c3)cc2)ccn1 [SORAFENIB] |  |  |  |  |  | GI50 (MV4-11): 0.03 µM; GI50 (MOLT-4): 9 µM; GI50 (K562): 6.2 µM; GI50 [6]: 9.4 µM
CC(C)S(=O)(=O)Nc1cccc(-c2cc(NC(=O)c3ccc(N4CCN(C)CC4)cc3)[nH]n2)c1 | 0.044 µM | 0.16 µM | > 1 µM | > 1 µM | > 1 µM | 
Cc1cccc(S(=O)(=O)Nc2cccc(-c3cc(Nc4cc(N5CCN(C)CC5)nc(C)n4)[nH]n3)c2)c1 | 0.078 µM | 0.12 µM | > 1 µM | > 1 µM | > 1 µM | 
O=C(Nc1cc(-c2cccc(NS(=O)(=O)c3ccccc3)c2)n[nH]1)c1ccc(OCCN2CCCC2)cc1 | 0.025 µM | 0.007 µM | 1.17 µM | 0.27 µM | 0.2 µM | Vd [7]: 10.7 L/kg; half-life [8]: 9.9 h; Activity (Mus musculus [9]): Toxic; AUC(0-inf) [10]: 3940 ng·h/mL; clearance [11]: 22.3 mL/min/kg; Activity (Mus musculus [12]): Toxic
CN1CCN(c2cccc(C(=O)Nc3cc(-c4cccc(NS(=O)(=O)c5ccccc5)c4)n[nH]3)c2)CC1 | 0.19 µM | 0.065 µM | 0.85 µM | > 1 µM | 0.41 µM | 
O=C(Nc1cc(-c2cccc(NS(=O)(=O)c3ccccc3)c2)n[nH]1)c1ccccc1 |  |  |  |  |  | inhibition [13]: 54%
CN1CCN(c2ccc(C(=O)Nc3cc(-c4cccc(NS(=O)(=O)c5ccccc5)c4)n[nH]3)cc2)CC1 | 0.012 µM | 0.013 µM | 0.34 µM | 0.21 µM | 0.13 µM | Vd [7]: 15.5 L/kg; half-life [8]: 4.5 h; Activity (Mus musculus [9]): Toxic; AUC(0-inf) [10]: 551 ng·h/mL; clearance [11]: 102 mL/min/kg; Activity (Mus musculus [12]): Toxic
O=C(O)c1ccc(C(=O)Nc2cc(-c3cccc(NS(=O)(=O)c4ccccc4)c3)n[nH]2)cc1 |  |  |  |  |  | inhibition [13]: 61%
CN1CCN(c2ccc(C(=O)Nc3cc(-c4cccc(NC(=O)c5ccccc5)c4)n[nH]3)cc2)CC1 | 0.21 µM | 0.27 µM |  |  |  | 
O=C(Nc1cc(-c2cccc(NS(=O)(=O)c3ccccc3)c2)n[nH]1)c1cccc(C(F)(F)F)c1 |  | > 1 µM |  |  |  | 
CN1CCN(c2ccc(C(=O)Nc3cc(-c4cccc(N)c4)n[nH]3)cc2)CC1 | 0.077 µM | 0.014 µM |  |  |  | 
CN1CCN(c2ccc(C(=O)Nc3cc(-c4ccc(NS(=O)(=O)c5ccccc5)cc4)n[nH]3)cc2)CC1 | 0.05 µM | 0.59 µM |  |  |  | 
O=C(O)c1cccc(C(=O)Nc2cc(-c3cccc(NS(=O)(=O)c4ccccc4)c3)n[nH]2)c1 |  |  |  |  |  | inhibition [13]: 56%
CN1CCN(c2ccc(C(=O)Nc3cc(-c4cccc(NS(=O)(=O)c5ccc(Cl)cc5)c4)n[nH]3)cc2)CC1 | 0.074 µM | 0.12 µM | 4.99 µM | 0.57 µM | > 1 µM | 
Cc1nc(NCCN2CCOCC2)cc(Nc2cc(-c3cccc(NS(=O)(=O)c4ccccc4)c3)n[nH]2)n1 | 0.46 µM | 0.06 µM | > 1 µM | > 1000 µM | > 1 µM | 
Cc1cccc(S(=O)(=O)Nc2cccc(-c3cc(NC(=O)c4ccc(N5CCN(C)CC5)cc4)[nH]n3)c2)c1 | 0.016 µM | 0.007 µM | 0.43 µM | 0.14 µM | 0.07 µM | Vd [7]: 2.6 L/kg; half-life [8]: 1.7 h; Activity (Mus musculus [9]): Toxic; AUC(0-inf) [10]: 1200 ng·h/mL; clearance [11]: 67.4 mL/min/kg; Activity (Mus musculus [12]): Toxic
